From ChEMBL document CHEMBL4689842, “EUbOPEN Chemogenomics Library wave 1” (2021)

Key:
Format in all cases: toxicity, cell-based
Fibroblast [1] = assay: Multiplex assay against human fibroblast
Outline: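 Four dyes were applied at seeding to live cells: Hoechst33342, BioTracker Green Microtubule Cytoskeleton Dye, MitoTracker Red and Annexin V Alexa Fluor 680. Imaging after compound addition used a CQ1 microscope at 37°C and 5% CO2. CellPathfinder machine-learning gating then sorted cells into Hoechst high-intensity objects or normal cells, normal cells into healthy, pyknosed or fragmented nuclei, and pyknosed cells into mitotic or apoptotic, with tubulin, mitochondrial-mass and membrane-permeability phenotypes given as per cents of healthy-nucleus cells.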

U2OS = assay: Incucyte cell viability with U2OS; conditions: human, 10 µM, compound concentration 10 uM; also: filed as whole numbers so only -1 and 0 and 1 occur
HEK-293T = assay: Incucyte cell viability with HEK293T; conditions: human, 10 µM, compound concentration 10 uM; also: filed as whole numbers so only -1 and 0 and 1 occur
Fibroblast [2] = assay: Incucyte cell viability with human fibroblast; conditions: 10 µM, compound concentration 10 uM; also: filed as whole numbers so only -1 and 0 and 1 occur
[3] = 12 h, 1 µM, compound concentration 1 uM, replicate 1
[4] = 12 h, 1 µM, compound concentration 1 uM, replicate 2
[5] = 12 h, 10 µM, compound concentration 10 uM, replicate 1
[6] = 12 h, 10 µM, compound concentration 10 uM, replicate 2
[7] = 24 h, 1 µM, compound concentration 1 uM, replicate 1
[8] = 24 h, 1 µM, compound concentration 1 uM, replicate 2
[9] = 24 h, 10 µM, compound concentration 10 uM, replicate 1
[10] = 24 h, 10 µM, compound concentration 10 uM, replicate 2
[11] = 48 h, 1 µM, compound concentration 1 uM, replicate 1
[12] = 48 h, 1 µM, compound concentration 1 uM, replicate 2
[13] = 48 h, 10 µM, compound concentration 10 uM, replicate 1
[14] = 48 h, 10 µM, compound concentration 10 uM, replicate 2
[15] = 0 h, replicate number 1, timepoint 0 hours
[16] = 12 h, replicate number 1, timepoint 12 hours
[17] = 18 h, replicate number 1, timepoint 18 hours
[18] = 24 h, replicate number 1, timepoint 24 hours
[19] = 6 h, replicate number 1, timepoint 6 hours

In the case of CC(Cc1ccc(O)c(O)c1)C(C)Cc1ccc(O)c(O)c1 (centres undefined) [NORDIHYDROGUAIARETIC ACID], the “Population Apoptotic (%)” value (Fibroblast [1]; [3]) is reported as 66%, the “Population Fragmented Nuclei (%)” value (Fibroblast [1]; [3]) is reported as 19% and the “Population Healthy Nuclei (%)” value (Fibroblast [1]; [3]) is reported as 50%. For the same compound, the “Population Hoechst High Intensity Objects (%)” value (Fibroblast [1]; [3]) was 5%, the “Population Membrane Permeable-Phenotype (%)” value (Fibroblast [1]; [3]) was 19% and the “Population Mitochondria Different-Phenotype (%)” value (Fibroblast [1]; [3]) was 4%. For the same compound, the “Population Mitotic Cells (%)” value (Fibroblast [1]; [3]) was 33%, the “Population Normal (%)” value (Fibroblast [1]; [3]) was 94% and the “Population Pyknosed Nuclei (%)” value (Fibroblast [1]; [3]) was 29%. For the same compound, the “Population Tubulin-Different-Phenotype (%)” value (Fibroblast [1]; [3]) was 19%, the “Total Cell Count” value (Fibroblast [1]; [3]) was 170 and the “Population Apoptotic (%)” value (Fibroblast [1]; [4]) was 0%. For the same compound, the “Population Fragmented Nuclei (%)” value (Fibroblast [1]; [4]) was 3%, the “Population Healthy Nuclei (%)” value (Fibroblast [1]; [4]) was 93% and the “Population Hoechst High Intensity Objects (%)” value (Fibroblast [1]; [4]) was 15%. The “Population Membrane Permeable-Phenotype (%)” value (Fibroblast [1]; [4]) was 0%, the “Population Mitochondria Different-Phenotype (%)” value (Fibroblast [1]; [4]) was 1% and the “Population Mitotic Cells (%)” value (Fibroblast [1]; [4]) was 100%. The “Population Normal (%)” value (Fibroblast [1]; [4]) was 84%, the “Population Pyknosed Nuclei (%)” value (Fibroblast [1]; [4]) was 3% and the “Population Tubulin-Different-Phenotype (%)” value (Fibroblast [1]; [4]) was 25%. For the same compound, the “Population Apoptotic (%)” value (Fibroblast [1]; [5]) was 87%, the “Population Fragmented Nuclei (%)” value (Fibroblast [1]; [5]) was 19% and the “Population Healthy Nuclei (%)” value (Fibroblast [1]; [5]) was 46%. For the same compound, the “Population Hoechst High Intensity Objects (%)” value (Fibroblast [1]; [5]) was 14%, the “Population Membrane Permeable-Phenotype (%)” value (Fibroblast [1]; [5]) was 18% and the “Population Mitochondria Different-Phenotype (%)” value (Fibroblast [1]; [5]) was 6%. For the same compound, the “Population Mitotic Cells (%)” value (Fibroblast [1]; [5]) was 12%, the “Population Normal (%)” value (Fibroblast [1]; [5]) was 85% and the “Population Pyknosed Nuclei (%)” value (Fibroblast [1]; [5]) was 33%. For the same compound, the “Population Tubulin-Different-Phenotype (%)” value (Fibroblast [1]; [5]) was 13%, the “Population Apoptotic (%)” value (Fibroblast [1]; [6]) was 0% and the “Population Fragmented Nuclei (%)” value (Fibroblast [1]; [6]) was 2%. The “Population Healthy Nuclei (%)” value (Fibroblast [1]; [6]) was 91%, the “Population Hoechst High Intensity Objects (%)” value (Fibroblast [1]; [6]) was 6% and the “Population Membrane Permeable-Phenotype (%)” value (Fibroblast [1]; [6]) was 2%. The “Population Mitochondria Different-Phenotype (%)” value (Fibroblast [1]; [6]) was 10%, the “Population Mitotic Cells (%)” value (Fibroblast [1]; [6]) was 100% and the “Population Normal (%)” value (Fibroblast [1]; [6]) was 93%. For the same compound, the “Population Pyknosed Nuclei (%)” value (Fibroblast [1]; [6]) was 5%, the “Population Tubulin-Different-Phenotype (%)” value (Fibroblast [1]; [6]) was 38% and the “Total Cell Count” value (Fibroblast [1]; [6]) was 70. The “Population Apoptotic (%)” value (Fibroblast [1]; [7]) was 50%, the “Population Fragmented Nuclei (%)” value (Fibroblast [1]; [7]) was 20% and the “Population Healthy Nuclei (%)” value (Fibroblast [1]; [7]) was 63%. The “Population Hoechst High Intensity Objects (%)” value (Fibroblast [1]; [7]) was 6%, the “Population Membrane Permeable-Phenotype (%)” value (Fibroblast [1]; [7]) was 22% and the “Population Mitochondria Different-Phenotype (%)” value (Fibroblast [1]; [7]) was 3%. The “Population Mitotic Cells (%)” value (Fibroblast [1]; [7]) was 50%, the “Population Normal (%)” value (Fibroblast [1]; [7]) was 93% and the “Population Pyknosed Nuclei (%)” value (Fibroblast [1]; [7]) was 16%. For the same compound, the “Population Tubulin-Different-Phenotype (%)” value (Fibroblast [1]; [7]) was 25%, the “Total Cell Count” value (Fibroblast [1]; [7]) was 165 and the “Population Apoptotic (%)” value (Fibroblast [1]; [8]) was 0%. The “Population Fragmented Nuclei (%)” value (Fibroblast [1]; [8]) was 2%, the “Population Healthy Nuclei (%)” value (Fibroblast [1]; [8]) was 94% and the “Population Hoechst High Intensity Objects (%)” value (Fibroblast [1]; [8]) was 7%. The “Population Membrane Permeable-Phenotype (%)” value (Fibroblast [1]; [8]) was 0%, the “Population Mitochondria Different-Phenotype (%)” value (Fibroblast [1]; [8]) was 8% and the “Population Mitotic Cells (%)” value (Fibroblast [1]; [8]) was 100%. The “Population Normal (%)” value (Fibroblast [1]; [8]) was 92%, the “Population Pyknosed Nuclei (%)” value (Fibroblast [1]; [8]) was 2% and the “Population Tubulin-Different-Phenotype (%)” value (Fibroblast [1]; [8]) was 23%. The “Population Apoptotic (%)” value (Fibroblast [1]; [9]) was 87%, the “Population Fragmented Nuclei (%)” value (Fibroblast [1]; [9]) was 18% and the “Population Healthy Nuclei (%)” value (Fibroblast [1]; [9]) was 62%. For the same compound, the “Population Hoechst High Intensity Objects (%)” value (Fibroblast [1]; [9]) was 17%, the “Population Membrane Permeable-Phenotype (%)” value (Fibroblast [1]; [9]) was 7% and the “Population Mitochondria Different-Phenotype (%)” value (Fibroblast [1]; [9]) was 5%. The “Population Mitotic Cells (%)” value (Fibroblast [1]; [9]) was 12%, the “Population Normal (%)” value (Fibroblast [1]; [9]) was 82% and the “Population Pyknosed Nuclei (%)” value (Fibroblast [1]; [9]) was 19%. For the same compound, the “Population Tubulin-Different-Phenotype (%)” value (Fibroblast [1]; [9]) was 7%, the “Population Apoptotic (%)” value (Fibroblast [1]; [10]) was 16% and the “Population Fragmented Nuclei (%)” value (Fibroblast [1]; [10]) was 2%. For the same compound, the “Population Healthy Nuclei (%)” value (Fibroblast [1]; [10]) was 90%, the “Population Hoechst High Intensity Objects (%)” value (Fibroblast [1]; [10]) was 5% and the “Population Membrane Permeable-Phenotype (%)” value (Fibroblast [1]; [10]) was 1%. The “Population Mitochondria Different-Phenotype (%)” value (Fibroblast [1]; [10]) was 9%, the “Population Mitotic Cells (%)” value (Fibroblast [1]; [10]) was 83% and the “Population Normal (%)” value (Fibroblast [1]; [10]) was 94%. The “Population Pyknosed Nuclei (%)” value (Fibroblast [1]; [10]) was 7%, the “Population Tubulin-Different-Phenotype (%)” value (Fibroblast [1]; [10]) was 61% and the “Population Apoptotic (%)” value (Fibroblast [1]; [11]) was 60%. For the same compound, the “Population Fragmented Nuclei (%)” value (Fibroblast [1]; [11]) was 20%, the “Population Healthy Nuclei (%)” value (Fibroblast [1]; [11]) was 75% and the “Population Hoechst High Intensity Objects (%)” value (Fibroblast [1]; [11]) was 8%. The “Population Membrane Permeable-Phenotype (%)” value (Fibroblast [1]; [11]) was 25%, the “Population Mitochondria Different-Phenotype (%)” value (Fibroblast [1]; [11]) was 0% and the “Population Mitotic Cells (%)” value (Fibroblast [1]; [11]) was 40%. The “Population Normal (%)” value (Fibroblast [1]; [11]) was 91%, the “Population Pyknosed Nuclei (%)” value (Fibroblast [1]; [11]) was 3% and the “Population Tubulin-Different-Phenotype (%)” value (Fibroblast [1]; [11]) was 16%. For the same compound, the “Total Cell Count” value (Fibroblast [1]; [11]) was 162, the “Population Apoptotic (%)” value (Fibroblast [1]; [12]) was 66% and the “Population Fragmented Nuclei (%)” value (Fibroblast [1]; [12]) was 25%. For the same compound, the “Population Healthy Nuclei (%)” value (Fibroblast [1]; [12]) was 70%, the “Population Hoechst High Intensity Objects (%)” value (Fibroblast [1]; [12]) was 20% and the “Population Membrane Permeable-Phenotype (%)” value (Fibroblast [1]; [12]) was 17%. For the same compound, the “Population Mitotic Cells (%)” value (Fibroblast [1]; [12]) was 33%, the “Population Normal (%)” value (Fibroblast [1]; [12]) was 80% and the “Population Pyknosed Nuclei (%)” value (Fibroblast [1]; [12]) was 4%. The “Population Tubulin-Different-Phenotype (%)” value (Fibroblast [1]; [12]) was 21%, the “Total Cell Count” value (Fibroblast [1]; [12]) was 90 and the “Population Apoptotic (%)” value (Fibroblast [1]; [13]) was 92%. For the same compound, the “Population Fragmented Nuclei (%)” value (Fibroblast [1]; [13]) was 33%, the “Population Healthy Nuclei (%)” value (Fibroblast [1]; [13]) was 52% and the “Population Hoechst High Intensity Objects (%)” value (Fibroblast [1]; [13]) was 15%. For the same compound, the “Population Membrane Permeable-Phenotype (%)” value (Fibroblast [1]; [13]) was 6%, the “Population Mitotic Cells (%)” value (Fibroblast [1]; [13]) was 7% and the “Population Normal (%)” value (Fibroblast [1]; [13]) was 84%. The “Population Pyknosed Nuclei (%)” value (Fibroblast [1]; [13]) was 14%, the “Population Tubulin-Different-Phenotype (%)” value (Fibroblast [1]; [13]) was 0% and the “Population Apoptotic (%)” value (Fibroblast [1]; [14]) was 100%. The “Population Fragmented Nuclei (%)” value (Fibroblast [1]; [14]) was 20%, the “Population Healthy Nuclei (%)” value (Fibroblast [1]; [14]) was 77% and the “Population Hoechst High Intensity Objects (%)” value (Fibroblast [1]; [14]) was 11%. For the same compound, the “Population Membrane Permeable-Phenotype (%)” value (Fibroblast [1]; [14]) was 9%, the “Population Mitochondria Different-Phenotype (%)” value (Fibroblast [1]; [14]) was 0% and the “Population Mitotic Cells (%)” value (Fibroblast [1]; [14]) was 0%. For the same compound, the “Population Normal (%)” value (Fibroblast [1]; [14]) was 88%, the “Population Pyknosed Nuclei (%)” value (Fibroblast [1]; [14]) was 1% and the “Population Tubulin-Different-Phenotype (%)” value (Fibroblast [1]; [14]) was 2%. The “Growth Rate” value (U2OS; [15]) was 0, the “Growth Rate” value (U2OS; 6 h, replicate number 2, timepoint 6 hours) was 0 and the “Growth Rate” value (U2OS; [16]) was 0. The “Growth Rate” value (U2OS; [17]) was 0, the “Growth Rate” value (U2OS; [18]) was 0 and the “Growth Rate” value (HEK-293T; [15]) was 1. For the same compound, the “Growth Rate” value (HEK-293T; 0 h, replicate number 2, timepoint 0 hours) was 0, the “Growth Rate” value (HEK-293T; [19]) was 0 and the “Growth Rate” value (HEK-293T; [16]) was 0. For the same compound, the “Growth Rate” value (HEK-293T; [17]) was 0, the “Growth Rate” value (HEK-293T; [18]) was 0 and the “Growth Rate” value (Fibroblast [2]; [15]) was 0. For the same compound, the “Growth Rate” value (Fibroblast [2]; [19]) was 0, the “Growth Rate” value (Fibroblast [2]; [16]) was 0 and the “Growth Rate” value (Fibroblast [2]; [17]) was 0. For the same compound, the “Growth Rate” value (Fibroblast [2]; [18]) was 0.
